Source: ChEMBL document CHEMBL4689842, “EUbOPEN Chemogenomics Library wave 1” (2021)

System: U2OS
Assay: Multiplex assay against U2OS
Assay type: toxicity, cell-based
Conditions: human
In short: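 Live cells were stained at seeding with Hoechst33342, BioTracker Green Microtubule Cytoskeleton Dye, MitoTracker Red and Annexin V Alexa Fluor 680. Following compound addition, they were imaged on a CQ1 microscope at 37°C and 5% CO2 and gated by CellPathfinder machine learning into Hoechst high-intensity objects or normal cells, with normal cells split into healthy, pyknosed or fragmented nuclei and pyknosed cells into mitotic or apoptotic. Tubulin, mitochondrial-mass and membrane-permeability phenotypes are per cents of healthy-nucleus cells.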

[1] = 12 h, 1 µM, compound concentration 1 uM, replicate 1
[2] = 12 h, 1 µM, compound concentration 1 uM, replicate 2
[3] = 12 h, 10 µM, compound concentration 10 uM, replicate 1
[4] = 12 h, 10 µM, compound concentration 10 uM, replicate 2
[5] = 24 h, 1 µM, compound concentration 1 uM, replicate 1
[6] = 24 h, 1 µM, compound concentration 1 uM, replicate 2
[7] = 24 h, 10 µM, compound concentration 10 uM, replicate 1
[8] = 24 h, 10 µM, compound concentration 10 uM, replicate 2
[9] = 48 h, 1 µM, compound concentration 1 uM, replicate 1
[10] = 48 h, 1 µM, compound concentration 1 uM, replicate 2
[11] = 48 h, 10 µM, compound concentration 10 uM, replicate 1
[12] = 48 h, 10 µM, compound concentration 10 uM, replicate 2

For `C[C@]12CC[C@@H]3c4ccc(O)cc4CC[C@H]3[C@@H]1CC[C@@H]2O` [ESTRADIOL], the “Population Apoptotic (%)” value [1] was 11%, the “Population Fragmented Nuclei (%)” value [1] was 8% and the “Population Healthy Nuclei (%)” value [1] was 82%. For the same compound, the “Population Hoechst High Intensity Objects (%)” value [1] was 7%, the “Population Membrane Permeable-Phenotype (%)” value [1] was 10% and the “Population Mitochondria Different-Phenotype (%)” value [1] was 9%. The “Population Mitotic Cells (%)” value [1] was 88%, the “Population Normal (%)” value [1] was 92% and the “Population Pyknosed Nuclei (%)” value [1] was 8%. The “Population Tubulin-Different-Phenotype (%)” value [1] was 12%, the “Total Cell Count” value [1] was 138 and the “Population Apoptotic (%)” value [2] was 50%. The “Population Healthy Nuclei (%)” value [2] was 86%, the “Population Hoechst High Intensity Objects (%)” value [2] was 5% and the “Population Membrane Permeable-Phenotype (%)” value [2] was 4%. For the same compound, the “Population Mitochondria Different-Phenotype (%)” value [2] was 8%, the “Population Mitotic Cells (%)” value [2] was 50% and the “Population Normal (%)” value [2] was 94%. For the same compound, the “Population Pyknosed Nuclei (%)” value [2] was 5%, the “Population Tubulin-Different-Phenotype (%)” value [2] was 14% and the “Total Cell Count” value [2] was 80. The “Population Apoptotic (%)” value [3] was 30%, the “Population Fragmented Nuclei (%)” value [3] was 5% and the “Population Healthy Nuclei (%)” value [3] was 82%. The “Population Hoechst High Intensity Objects (%)” value [3] was 4%, the “Population Membrane Permeable-Phenotype (%)” value [3] was 6% and the “Population Mitochondria Different-Phenotype (%)” value [3] was 7%. For the same compound, the “Population Mitotic Cells (%)” value [3] was 70%, the “Population Normal (%)” value [3] was 95% and the “Population Pyknosed Nuclei (%)” value [3] was 11%. The “Population Tubulin-Different-Phenotype (%)” value [3] was 14%, the “Total Cell Count” value [3] was 113 and the “Population Apoptotic (%)” value [4] was 25%. The “Population Fragmented Nuclei (%)” value [4] was 9%, the “Population Healthy Nuclei (%)” value [4] was 77% and the “Population Hoechst High Intensity Objects (%)” value [4] was 8%. The “Population Membrane Permeable-Phenotype (%)” value [4] was 4%, the “Population Mitochondria Different-Phenotype (%)” value [4] was 12% and the “Population Mitotic Cells (%)” value [4] was 75%. For the same compound, the “Population Normal (%)” value [4] was 91%, the “Population Pyknosed Nuclei (%)” value [4] was 12% and the “Population Tubulin-Different-Phenotype (%)” value [4] was 25%. For the same compound, the “Total Cell Count” value [4] was 76, the “Population Apoptotic (%)” value [5] was 0% and the “Population Fragmented Nuclei (%)” value [5] was 7%. The “Population Healthy Nuclei (%)” value [5] was 87%, the “Population Hoechst High Intensity Objects (%)” value [5] was 5% and the “Population Membrane Permeable-Phenotype (%)” value [5] was 6%. The “Population Mitochondria Different-Phenotype (%)” value [5] was 6%, the “Population Mitotic Cells (%)” value [5] was 100% and the “Population Normal (%)” value [5] was 94%. For the same compound, the “Population Pyknosed Nuclei (%)” value [5] was 5%, the “Population Tubulin-Different-Phenotype (%)” value [5] was 15% and the “Total Cell Count” value [5] was 140. For the same compound, the “Population Apoptotic (%)” value [6] was 50%, the “Population Fragmented Nuclei (%)” value [6] was 4% and the “Population Healthy Nuclei (%)” value [6] was 89%. The “Population Hoechst High Intensity Objects (%)” value [6] was 3%, the “Population Membrane Permeable-Phenotype (%)” value [6] was 4% and the “Population Mitochondria Different-Phenotype (%)” value [6] was 9%. For the same compound, the “Population Mitotic Cells (%)” value [6] was 50%, the “Population Normal (%)” value [6] was 96% and the “Population Pyknosed Nuclei (%)” value [6] was 6%. For the same compound, the “Population Tubulin-Different-Phenotype (%)” value [6] was 14%, the “Total Cell Count” value [6] was 82 and the “Population Apoptotic (%)” value [7] was 21%. For the same compound, the “Population Fragmented Nuclei (%)” value [7] was 7%, the “Population Healthy Nuclei (%)” value [7] was 79% and the “Population Membrane Permeable-Phenotype (%)” value [7] was 2%. The “Population Mitotic Cells (%)” value [7] was 78%, the “Population Pyknosed Nuclei (%)” value [7] was 12% and the “Population Tubulin-Different-Phenotype (%)” value [7] was 12%. The “Total Cell Count” value [7] was 140, the “Population Apoptotic (%)” value [8] was 30% and the “Population Fragmented Nuclei (%)” value [8] was 18%. For the same compound, the “Population Healthy Nuclei (%)” value [8] was 68%, the “Population Hoechst High Intensity Objects (%)” value [8] was 3% and the “Population Membrane Permeable-Phenotype (%)” value [8] was 5%. For the same compound, the “Population Mitochondria Different-Phenotype (%)” value [8] was 11%, the “Population Mitotic Cells (%)” value [8] was 70% and the “Population Normal (%)” value [8] was 96%. The “Population Pyknosed Nuclei (%)” value [8] was 13%, the “Population Tubulin-Different-Phenotype (%)” value [8] was 43% and the “Population Apoptotic (%)” value [9] was 31%. For the same compound, the “Population Hoechst High Intensity Objects (%)” value [9] was 1%, the “Population Membrane Permeable-Phenotype (%)” value [9] was 2% and the “Population Mitotic Cells (%)” value [9] was 68%. The “Population Normal (%)” value [9] was 98%, the “Population Tubulin-Different-Phenotype (%)” value [9] was 15% and the “Total Cell Count” value [9] was 138. For the same compound, the “Population Apoptotic (%)” value [10] was 18%, the “Population Fragmented Nuclei (%)” value [10] was 5% and the “Population Healthy Nuclei (%)” value [10] was 86%. The “Population Hoechst High Intensity Objects (%)” value [10] was 2%, the “Population Membrane Permeable-Phenotype (%)” value [10] was 12% and the “Population Mitochondria Different-Phenotype (%)” value [10] was 14%. The “Population Mitotic Cells (%)” value [10] was 81%, the “Population Normal (%)” value [10] was 97% and the “Population Pyknosed Nuclei (%)” value [10] was 7%. The “Population Tubulin-Different-Phenotype (%)” value [10] was 17%, the “Total Cell Count” value [10] was 90 and the “Population Apoptotic (%)” value [11] was 34%. For the same compound, the “Population Fragmented Nuclei (%)” value [11] was 8%, the “Population Healthy Nuclei (%)” value [11] was 81% and the “Population Membrane Permeable-Phenotype (%)” value [11] was 2%. For the same compound, the “Population Mitochondria Different-Phenotype (%)” value [11] was 19%, the “Population Mitotic Cells (%)” value [11] was 65% and the “Population Tubulin-Different-Phenotype (%)” value [11] was 12%. For the same compound, the “Population Apoptotic (%)” value [12] was 72%, the “Population Fragmented Nuclei (%)” value [12] was 13% and the “Population Healthy Nuclei (%)” value [12] was 76%. For the same compound, the “Population Hoechst High Intensity Objects (%)” value [12] was 2%, the “Population Membrane Permeable-Phenotype (%)” value [12] was 17% and the “Population Mitochondria Different-Phenotype (%)” value [12] was 13%. For the same compound, the “Population Mitotic Cells (%)” value [12] was 27%, the “Population Normal (%)” value [12] was 97% and the “Population Pyknosed Nuclei (%)” value [12] was 10%. The “Population Tubulin-Different-Phenotype (%)” value [12] was 57% and the “Total Cell Count” value [12] was 157.
